# According to ChEMBL document CHEMBL5338772, “Stereochemical Control of Splice Modulation in FD-895 Analogues” (J Med Chem, 2023):
# The source made the active and inactive calls. No cut-off for these calls is given here.
# What was measured:
# SF3B2 pre-mRNA [1] = test: Modulation of splicing in SF3B2 pre-mRNA in human HCT-116 cells assessed as intron 10 retention level at 750 nM incubated for 4 hrs by qRT-PCR analysis; type: functional, cell-based; settings: filed as modulator
# In short: (§1)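 HCT-116 cells in supplemented McCoy's 5a, compound added from DMSO stock to a final 0.5% DMSO, 4 h at a single standardized concentration per analogue. Total RNA isolated and DNase-treated (1 µg). qPCR used 2.5 µM each primer on 5 ng cDNA, 40 cycles. Intron retention was computed by the 2^-CT method relative to GAPDH and expressed versus untreated cells set to 1.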
# SF3A3 pre-mRNA [2] = test: Modulation of splicing in SF3A3 pre-mRNA in human HCT-116 cells assessed as intron 5 retention level at 750 nM incubated for 4 hrs by qRT-PCR analysis; type: functional, cell-based; settings: filed as modulator
# AURKA pre-mRNA = test: Modulation of splicing in AURKA pre-mRNA in human HCT-116 cells assessed as effect on exon 4 skipping at 750 nM incubated for 4 hrs by qRT-PCR analysis; type: functional, cell-based; settings: filed as modulator
# SF3A1 pre-mRNA [3] = test: Modulation of splicing in SF3A1 pre-mRNA in human HCT-116 cells assessed as intron 6 retention level at 750 nM incubated for 4 hrs by qRT-PCR analysis; type: functional, cell-based; settings: filed as modulator
# SF3B1 pre-mRNA [4] = test: Modulation of splicing in SF3B1 pre-mRNA in human HCT-116 cells assessed as intron 13 retention level at 750 nM incubated for 4 hrs by qRT-PCR analysis; type: functional, cell-based; settings: filed as modulator; in short: as §1
# HCT-116 [5] = test: Cytotoxicity against human HCT-116 cells assessed as reduction in cell viability at 750 nM incubated for 4 hrs by MTS assay; type: toxicity, cell-based; settings: hct-116, 4 h, 0.75 µM
# [6] = Cytotoxicity against human HCT-116 cells assessed as cell growth inhibition incubated for 72 hrs by MTS assay; type: toxicity, cell-based
# In short: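 HCT-116 cells (ATCC; split every other day, no more than five generations, mycoplasma-tested) plated at 5 × 10³ cells/well in supplemented McCoy's 5a and grown 24 h at 37 °C, 5% CO₂. Compound added from DMSO (0.5% DMSO final) for 72 h. Cells washed with PBS, MTS reagent added for 2 h at 37 °C, A490 read against A690. GI₅₀ fitted from dose curves of 3 biological replicates.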
# DNAJB1 pre-mRNA [7] = test: Modulation of splicing in DNAJB1 pre-mRNA in human HCT-116 cells assessed as intron 2 retention level at 750 nM incubated for 4 hrs by qRT-PCR analysis; type: functional, cell-based; settings: filed as modulator
# HCT-116 [8] = test: Downregulation of SF3 mRNA expression in human HCT-116 cells at 2.6 uM incubated for 4 hrs by qRT-PCR analysis; type: functional, cell-based
# HCT-116 [9] = test: Effect on AURKA mRNA expression in human HCT-116 cells at 100 to 500 nM incubated for 24 hrs by qRT-PCR analysis; type: functional, cell-based; settings: dose 100-500 nM
# In short: (§2)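 HCT-116 cells in supplemented McCoy's 5a with 0.5% DMSO, treated 24 h at 100, 250 or 500 nM; untreated cells as control. Total RNA isolated, 1 µg DNase I-treated, reverse transcribed. qPCR on 5 ng cDNA with 2.5 µM each primer, 40 cycles of 95 °C 30 s, 55 °C 60 s, 72 °C 60 s. Splice-event primers for intron retention or exon skipping; SF2 primers measure total expression. 2^-CT method relative to GAPDH, untreated set at 1.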
# SF3B2 pre-mRNA [10] = test: Modulation of splicing in SF3B2 pre-mRNA in human HCT-116 cells assessed as intron 10 retention level at 2.6 uM incubated for 4 hrs by qRT-PCR analysis; type: functional, cell-based; settings: filed as modulator; in short: as §1
# SF3A1 pre-mRNA [11] = test: Modulation of splicing in SF3A1 pre-mRNA in human HCT-116 cells assessed as intron 6 retention level at 2.6 uM incubated for 4 hrs by qRT-PCR analysis; type: functional, cell-based; settings: filed as modulator
# SF3B2 pre-mRNA [12] = test: Modulation of splicing in SF3B2 pre-mRNA in human HCT-116 cells assessed as intron 10 retention at 100 to 500 nM incubated for 24 hrs by qRT-PCR analysis; type: functional, cell-based; settings: dose 100-500 nM
# In short: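 HCT-116 cells in supplemented McCoy's 5a with 0.5% final DMSO were treated for 24 h at 100, 250 or 500 nM. Total RNA isolated and DNase-treated (1 µg). qPCR used 2.5 µM each primer on 5 ng cDNA, 40 cycles. Intron retention was computed by the 2^-CT method relative to GAPDH and expressed versus untreated cells set to 1.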
# DNAJB1 pre-mRNA [13] = test: Modulation of splicing in DNAJB1 pre-mRNA in human HCT-116 cells assessed as intron 2 retention level at 2.6 uM incubated for 4 hrs by qRT-PCR analysis; type: functional, cell-based; settings: filed as modulator
# HCT-116 [14] = test: Cytotoxicity against human HCT-116 cells assessed as reduction in cell viability at 500 nM incubated for 24 hrs by MTS assay; type: toxicity, cell-based; settings: hct-116, 24 h, 0.5 µM
# In short: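 HCT-116 cells plated at 5 × 10³ cells/well in supplemented McCoy's 5a and grown 24 h at 37 °C, 5% CO₂. Compound given at 500 nM, the top dose of the 24 h splicing series, in 0.5% DMSO for 24 h. Cells washed with PBS, MTS reagent added for 2 h at 37 °C, A490 read against A690.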
# SF3A3 pre-mRNA [15] = test: Modulation of splicing in SF3A3 pre-mRNA in human HCT-116 cells assessed as intron 5 retention level at 2.6 uM incubated for 4 hrs by qRT-PCR analysis; type: functional, cell-based; settings: filed as modulator
# HCT-116 [16] = test: Cytotoxicity against human HCT-116 cells assessed as reduction in cell viability at 2.6 uM incubated for 4 hrs by MTS assay; type: toxicity, cell-based; settings: hct-116, 4 h
# DNAJB1 pre-mRNA [17] = test: Modulation of splicing in DNAJB1 pre-mRNA in human HCT-116 cells assessed as intron 2 retention at 100 to 500 nM incubated for 24 hrs by qRT-PCR analysis; type: functional, cell-based; settings: dose 100-500 nM; in short: as §2
# HCT-116 [18] = test: Downregulation of SF2 mRNA expression in human HCT-116 cells at 100 to 500 nM incubated for 24 hrs by qRT-PCR analysis; type: functional, cell-based; settings: dose 100-500 nM; in short: as §2
# SF3B1 pre-mRNA [19] = test: Modulation of splicing in SF3B1 pre-mRNA in human HCT-116 cells assessed as intron 13 retention level at 2.6 uM incubated for 4 hrs by qRT-PCR analysis; type: functional, cell-based; settings: filed as modulator; in short: as §1
# HCT-116 [20] = test: Downregulation of PLK-1 mRNA expression in human HCT-116 cells at 100 to 500 nM incubated for 24 hrs by qRT-PCR analysis; type: functional, cell-based; settings: dose 100-500 nM; in short: as §2
# SF3A3 pre-mRNA [21] = test: Modulation of splicing in SF3A3 pre-mRNA in human HCT-116 cells assessed as intron 5 retention at 100 to 500 nM incubated for 24 hrs by qRT-PCR analysis; type: functional, cell-based; settings: filed as modulator, dose 100-500 nM; in short: as §2
structure (smiles),measurement,setting,value
CC[C@H](OC)[C@@H](C)[C@H]1O[C@@H]1[C@@H](OC)[C@H](C)/C=C/C=C(\C)[C@H]1OC(=O)C[C@H](O)CC[C@@](C)(O)[C@@H](OC(C)=O)/C=C/[C@@H]1C,Activity,SF3B2 pre-mRNA [1],> 3
same,Activity,SF3A3 pre-mRNA [2],< 3
same,Activity,AURKA pre-mRNA,Active
same,Activity,SF3A1 pre-mRNA [3],> 3
same,Activity,SF3B1 pre-mRNA [4],< 3
same,Activity,HCT-116 [5],Non-Toxic
same,GI50 at 72 h,[6],40.5 nM
same,Activity,DNAJB1 pre-mRNA [7],> 3
CC[C@H](OC)[C@@H](C)[C@H]1O[C@@H]1[C@@H](O)[C@H](C)/C=C/C=C(\C)[C@H]1OC(=O)C[C@@H](O)CC[C@@](C)(O)[C@@H](OC(C)=O)/C=C/[C@@H]1C,Activity,HCT-116 [8],Active
same,Activity,HCT-116 [9],Active
same,Activity,SF3B2 pre-mRNA [10],> 3
same,Activity,SF3A1 pre-mRNA [11],> 3
same,Activity,SF3B2 pre-mRNA [12],inactive
same,Activity,DNAJB1 pre-mRNA [13],> 3
same,Activity,HCT-116 [14],Non-Toxic
same,Activity,SF3A3 pre-mRNA [15],< 3
same,Activity,HCT-116 [16],Non-Toxic
same,Activity,DNAJB1 pre-mRNA [17],inactive
same,Activity,HCT-116 [18],inactive
same,Activity,SF3B1 pre-mRNA [19],< 3
same,GI50 at 72 h,[6],143 nM
same,Activity,HCT-116 [20],Active
same,Activity,SF3A3 pre-mRNA [21],Active
